Measurements as given in ChEMBL document CHEMBL1122480, “Synthesis and pharmacological studies of 4,4-disubstituted piperidines: a new class of compounds with potent analgesic properties” (J Med Chem, 1983).

Assays:
[1] = biological target: T1, Opioid receptor (Rattus norvegicus, UniProt P33533+P34975+P33535); assay: Inhibition of [3H]naloxone binding to rat brain membrane with 100 mM NaCl.
[2] = tested on: Mus musculus; assay: Analgesic activity using PQW test, oral administration; type: functional
Summary of the method: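 Oral drug in mice, followed by phenylbenzoquinone-induced writhing. Analgesia is scored as fewer abdominal contractions in a group of five animals than in a control group. ED50 is the dose that reduces contractions by 50%, estimated graphically by the Litchfield method. Otherwise the percentage of animals showing analgesia is given.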

[3] = biological target: T1, Opioid receptor; assay: Inhibition of [3H]-Naloxone binding to rat brain membrane without NaCl
[4] = tested on: Mus musculus; assay: 5 HTP (5-hydroxytryptophan) antagonism in mouse 0.5 hr after subcutaneous administration (0.01-0.3 dose range).; type: functional; details: sc
Summary of the method: (§1)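 Mice received drug sc over the stated dose range, then DL-5-hydroxytryptophan to induce head twitches. ED50 is the dose that cut the mean number of head twitches by 50% versus a saline-treated control group (N = 5-10). It was estimated graphically by the Litchfield method.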

[5] = tested on: Mus musculus; assay: Analgesic activity in tail flick test, oral administration; type: functional
Summary of the method: (§2)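 Mouse tail-flick test against a noxious heat stimulus (D'Amour–Smith method), with drug given by the stated route. […] Where no exact ED50 was obtained, the percentage of animals showing analgesia is reported.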

[6] = tested on: Mus musculus; assay: Analgesic activity in tail flick test, subcutaneous administration; type: functional; summary of the method: as §2
[7] = tested on: Mus musculus; assay: 5 HTP (5-hydroxytryptophan) antagonism in mouse 0.5 hr after subcutaneous administration (0.003-0.1 dose range).; type: functional; details: sc; summary of the method: as §1
[8] = biological target: T2, Serotonin (5-HT) receptor (Homo sapiens) (UniProt P30939+P41595+Q13639+P28222+P46098+P08908+P28221+P28223+P28335+P28566+P34969+P50406+P47898+A5X5Y0+O95264+Q70Z44+Q8WXA8); assay: Serotonin antagonism in guinea pig 6 h after subcutaneous administration.; type: functional, organism-based; details: Cavia porcellus; target entry is the homologue from another species
Summary of the method: (§3)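 Guinea pigs were protected against a lethal serotonin dose, per the cited Roemer and Weidmann method. Test substance was given subcutaneously or orally, as named in each line. Protection was assessed at the stated interval after dosing (0.5, 6 or 24 h). ED50 (mg/kg) was estimated graphically by the Litchfield method.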

[9] = biological target: T2, Serotonin (5-HT) receptor (Homo sapiens); assay: Serotonin antagonism in guinea pig 0.5 hr after subcutaneous administration.; type: functional, organism-based; details: Cavia porcellus; target entry is the homologue from another species; summary of the method: as §3
[10] = biological target: T2, Serotonin (5-HT) receptor (Homo sapiens); assay: Serotonin antagonism in guinea pig 6 hr after oral administration.; type: functional, organism-based; details: Cavia porcellus; target entry is the homologue from another species; summary of the method: as §3
[11] = biological target: T2, Serotonin (5-HT) receptor (Homo sapiens); assay: Serotonin antagonism in guinea pig 24 hr after subcutaneous administration.; type: functional, organism-based; details: Cavia porcellus; target entry is the homologue from another species; summary of the method: as §3
[12] = biological target: T2, Serotonin (5-HT) receptor (Homo sapiens); assay: Serotonin antagonism in guinea pig 24 hr after oral administration.; type: functional, organism-based; details: Cavia porcellus; target entry is the homologue from another species; summary of the method: as §3
[13] = biological target: T2, Serotonin (5-HT) receptor (Homo sapiens); assay: Serotonin antagonism in guinea pig 0.5 hr after oral administration.; type: functional, organism-based; details: Cavia porcellus; target entry is the homologue from another species; summary of the method: as §3
[14] = tested on: Mus musculus; assay: 5 HTP (5-hydroxytryptophan) antagonism in mouse 0.5 h after subcutaneous administration (0.03-0.1 dose range).; type: functional; details: sc; summary of the method: as §1
[15] = Mus musculus, po, read-out: ED50
[16] = Mus musculus, Tail, sc, read-out: ED50
[17] = Mus musculus, Tail, po, read-out: ED50

Row | SMILES | ED50 [2, 15] [mg/kg] | ED50 [6, 16] [mg/kg] | ED50 [5, 17] [mg/kg] | also measured
1 | CC(C(=O)N(C)C1CCCCC1)C1(O)CCN(CCc2ccccc2Cl)CC1.O=C(O)/C=C\C(=O)O (stereo in doubt; 15) | 10.8 |  |  | IC50 [1]: 450 nM; IC50 [3]: 45 nM; ED50 [4]: 0.07 mg/kg; ED50 [5]: 22 mg/kg; ED50 [6]: 3.2 mg/kg
2 | COc1ccccc1NC(=O)C(C)C1(O)CCN(CCc2ccccc2Cl)CC1.O=C(O)/C=C/C(=O)O (stereo unspecified) | 5.6 | > 18 |  | 
3 | CC(C(=O)N(C)C1CCCCC1)C1CCN(CCc2ccccc2Cl)CC1.Cl (stereo unspecified) | < 18 | 2.9 | 37 | 
4 | CCCCC(C(=O)N(C)C1CCCCC1)C1(O)CCN(CCc2ccccc2Cl)CC1.O=C(O)/C=C/C(=O)O (stereo unspecified) | > 56 | > 56 | > 100 | 
5 | CN1CC[C@]23c4c5ccc(O)c4O[C@H]2[C@@H](O)C=C[C@H]3[C@H]1C5 [MORPHINE] | 1.4 | 3.4 | 23 | 
6 | CCCN(C(=O)C(C)C1(O)CCN(CCc2ccccc2Cl)CC1)C1CCCCC1 (stereo unspecified) | < 32 | > 10 | 56 | 
7 | CCCCN(CCCC)C(=O)C(C)C1(O)CCN(CCc2ccccc2Cl)CC1.O=C(O)/C=C/C(=O)O (stereo unspecified) | < 30 | < 50 | < 100 | 
8 | CN(C(=O)C1(C2(O)CCN(CCc3ccccc3Cl)CC2)CC1)C1CCCCC1.O=C(O)/C=C\C(=O)O | > 56 | 10 |  | 
9 | Cc1ccc(CCN2CCC(O)(C(C)C(=O)N(C)C3CCCCC3)CC2)cc1.Cl (stereo unspecified) | < 56 | > 3.2 | 100 | 
10 | CN(C(=O)C1(C2(O)CCN(CCc3ccccc3Cl)CC2)CCCC1)C1CCCCC1.O=C(O)/C=C/C(=O)O | > 56 | > 56 | 100 | 
11 | Br.CC(C)C(C(=O)N(C)C1CCCCC1)C1(O)CCN(CCc2ccccc2Cl)CC1 (stereo unspecified) | < 56 | > 56 | > 100 | 
12 | CC(C(=O)N(C)c1cccc(O)c1)C1(O)CCN(CCc2ccccc2Cl)CC1.O=C(O)/C=C/C(=O)O (stereo unspecified) | > 18 | > 56 |  | 
13 | CN(C(=O)CC1(O)CCN(CCc2ccccc2Cl)CC1)C1CCCCC1.Cl | > 18 | > 3.2 | < 56 | 
14 | C#CCN(C(=O)C(C)C1(O)CCN(CCc2ccccc2Cl)CC1)c1ccccc1OC.O=C(O)/C=C\C(=O)O (stereo unspecified) | 0.56 | 0.13 | 5.4 | IC50 [1]: 4.2 nM; IC50 [3]: 0.41 nM
15 | CC(C(=O)N(C)C1CCCCC1)C1(O)CCN(CCc2ccccc2)CC1.Cl (stereo unspecified) | 18 | 18 | > 56 | 
16 | CCCN(C(=O)C(C)C1(O)CCN(CCc2ccccc2Cl)CC1)c1ccccc1OC.O=C(O)/C=C/C(=O)O (stereo unspecified) | 1.8 | 0.11 | 5.4 | IC50 [1]: 0.66 nM; IC50 [3]: 0.51 nM; ED50 [7]: 0.015 mg/kg
17 | Br.CCCCCCCN1CCC(O)(C(C)C(=O)N(C)C2CCCCC2)CC1 (stereo unspecified) | > 56 | > 56 | > 100 | 
18 | CCC(=O)OC1(C(C)C(=O)N(C)C2CCCCC2)CCN(CCc2ccccc2Cl)CC1 (stereo unspecified) | < 56 | < 3.2 |  | 
19 | Br.COc1cccc(CCN2CCC(O)(C(C)C(=O)N(C)C3CCCCC3)CC2)c1 (stereo unspecified) | > 18 | 18 |  | 
20 | C=CCN(C(=O)C(C)C1(O)CCN(CCc2ccccc2Cl)CC1)C1CCCCC1.O=C(O)/C=C\C(=O)O (stereo unspecified) | < 32 | 4 |  | IC50 [1]: 20 nM; IC50 [3]: 2.4 nM
21 | C=CCN(C(=O)C(C)C1(O)CCN(CCc2ccccc2Cl)CC1)c1ccccc1OC.O=C(O)/C=C\C(=O)O (stereo unspecified) | 0.56 | 0.09 | 7.6 | IC50 [1]: 2.9 nM; IC50 [3]: 0.41 nM

Row | SMILES | ED50 [2, 15] [mg/kg] | ED50 [6, 16] [mg/kg] | ED50 [5, 17] [mg/kg] | also measured
22 | CCCN(C(=O)C(C)C1(OC(=O)CC)CCN(CCc2ccccc2Cl)CC1)c1ccccc1OC.O=C(O)/C=C\C(=O)O (stereo unspecified) | 1 | 32 | 100 | 
23 | CCOc1ccccc1N(CC)C(=O)C(C)C1(O)CCN(CCc2ccccc2Cl)CC1 (stereo unspecified) | 1.8 | 0.26 | 10 | IC50 [1]: 1.8 nM; IC50 [3]: 0.55 nM
24 | CN1CCC(=C2c3ccccc3CCc3sccc32)CC1 [PIZOTYLINE] |  |  |  | ED50 [7]: 0.015 mg/kg
25 | CC(C(=O)N(C1CCCCC1)C1CCCCC1)C1(O)CCN(CCc2ccccc2Cl)CC1.Cl (stereo unspecified) | < 56 | > 56 | > 100 | 
26 | CCCCNC(=O)C(C)C1(O)CCN(CCc2ccccc2Cl)CC1 (stereo unspecified) | > 32 | > 18 | < 100 | 
27 | C=CCN1CCC(O)(C(C)C(=O)N(C)C2CCCCC2)CC1.O=C(O)/C=C/C(=O)O (stereo unspecified) | 1 | 32 |  | 
28 | CCN(C(=O)C(C)(C)C1(O)CCN(CCc2ccccc2Cl)CC1)c1ccccc1OC.O=C(O)/C=C/C(=O)O | > 18 | > 56 | > 100 | IC50 [1]: 35 nM; IC50 [3]: 7.5 nM
29 | CC(C(=O)N(C)C1CCCCC1)C1(O)CCN(CCc2ccccc2Cl)CC1 (stereo in doubt; 15) |  |  |  | ED50 [8]: 0.007 mg/kg; ED50 [9]: 0.015 mg/kg; ED50 [10]: 0.009 mg/kg; ED50 [11]: 0.028 mg/kg; ED50 [12]: 0.045 mg/kg; ED50 [13]: 0.01 mg/kg
30 | COc1ccccc1NC(=O)C(C)(C)C1(O)CCN(CCc2ccccc2Cl)CC1.Cl | < 56 | > 32 |  | 
31 | CC(C(=O)N(C)C1CCCCC1)C1(O)CCN(CCc2ccccc2Cl)CC1 (stereo unspecified) [PIPRAMADOL] | 10 | 3.8 | 100 | 
32 | CC(C(=O)N(C)C1CCCCC1)C1(O)CCN(CCc2ccccc2Cl)CC1.O=C(O)/C=C\C(=O)O (single isomer, unassigned; (-)) |  |  |  | ED50 [2]: 20 mg/kg; ED50 [5]: 100 mg/kg; ED50 [6]: 42 mg/kg
33 | CC(C(=O)N(C1CCCCC1)C(C)(C)C)C1(O)CCN(CCc2ccccc2Cl)CC1.O=C(O)/C=C/C(=O)O (stereo unspecified) | < 56 | > 10 | > 56 | 
34 | CN(C(=O)C(C)(C)C1(O)CCN(CCc2ccccc2Cl)CC1)C1CCCCC1 [PIPRADIMADOL] | 26 | 21 | > 100 | IC50 [1]: 825 nM; ED50 [8]: 0.05 mg/kg; ED50 [9]: 0.055 mg/kg; IC50 [3]: 550 nM; ED50 [10]: 0.14 mg/kg; ED50 [11]: > 0.1 mg/kg; ED50 [14]: 0.1 mg/kg; ED50 [12]: 0.135 mg/kg; ED50 [13]: 0.103 mg/kg
35 | CC(C(=O)NC1CCCCC1)C1(O)CCN(CCc2ccccc2Cl)CC1.O=C(O)/C=C\C(=O)O (stereo unspecified) | > 56 | > 3.2 | < 56 | 
36 | CC(C(=O)N(C)c1ccc(Cl)cc1)C1(O)CCN(CCc2ccccc2Cl)CC1.O=C(O)/C=C/C(=O)O (stereo unspecified) | 9.7 | 6.8 | > 56 | 
37 | CN1CCC(=C2c3ccccc3C=Cc3ccccc32)CC1 [CYPROHEPTADINE] |  |  |  | ED50 [7]: 0.015 mg/kg
38 | CCN(C(=O)C(C)C1(O)CCN(CCc2ccccc2Cl)CC1)c1ccccc1OC.O=C(O)/C=C/C(=O)O (stereo unspecified) | 56 | 0.07 | 4.9 | IC50 [1]: 6.3 nM; IC50 [3]: 0.94 nM; ED50 [14]: 0.07 mg/kg
39 | COc1ccccc1N(C)C(=O)C(C)C1(O)CCN(CCc2ccccc2Cl)CC1.O=C(O)/C=C\C(=O)O (stereo unspecified) | 18 | 0.68 | > 18 | IC50 [1]: 51 nM; IC50 [3]: 3.3 nM
40 | CCOc1ccccc1N(C)C(=O)C(C)C1(O)CCN(CCc2ccccc2Cl)CC1.O=C(O)/C=C/C(=O)O (stereo unspecified) | 1.8 | 0.51 | < 32 | IC50 [1]: 10 nM; IC50 [3]: 0.98 nM
41 | CC(C(=O)N(C)C1CCCCC1)C1(O)CCN(C)CC1.Cl (stereo unspecified) | > 56 | > 56 | > 100 | 
